Experiments:
[1] = Anticancer activity against human LNCaP-hr cells assessed as prostate specific antigen level at 10 uM after 3 days by enzyme immunoassay relative to control; format: functional
Method in brief: (§1)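 LNCaP-hr cells (CRPC model, T877A AR) seeded at 40,000 cells/well in phenol red-free RPMI1640 with 10% DCC-FBS; compounds at 1–10 µM added next day; secreted PSA measured and expressed as % of control; n = 3.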

[2] = Anticancer activity against human LNCaP-hr cells assessed as prostate specific antigen level at 1 uM after 3 days by enzyme immunoassay relative to control; format: functional; method in brief: as §1
Mus musculus [3] = assay: Toxicity in athymic nude BALB/c mouse xenografted with human LNCaP-hr cells assessed as body weight loss at 20 mg/kg, po bid after 28 days; format: organism-based; design: dose 20 mg/kg, route oral; conditions: in vivo
Method in brief: (§2)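 Castrated mice bearing s.c. LNCaP-hr xenografts (n = 6/group), dosed orally twice daily for 28 days in 0.5% methylcellulose vehicle; body weight tracked over the treatment period versus castration + vehicle controls.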

Mus musculus [4] = assay: Toxicity in athymic nude BALB/c mouse xenografted with human LNCaP-hr cells assessed as body weight loss at 40 mg/kg, po bid after 28 days; format: organism-based; design: dose 40 mg/kg, route oral; conditions: in vivo; method in brief: as §2
[5] = Anticancer activity against human LNCaP-hr cells xenografted in BALB/c athymic nude mouse assessed as prostate specific antigen level in plasma at 20 mg/kg, po bid after 28 days relative to control; format: functional
Method in brief: (§3)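 Mice castrated, then given LNCaP-hr cells (5 × 10⁷ cells/mL in PBS/Matrigel 1:1) s.c. in flank the same day; grouped at ~100–300 mm³ tumor volume (n = 6/group); from next day, oral dosing in 0.5% methylcellulose vehicle, bid or qd, 28 days. T/C% = tumor volume increase in treated/vehicle group × 100; serum/plasma PSA at end by ELISA.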

[6] = Anticancer activity against human LNCaP-hr cells xenografted in BALB/c athymic nude mouse assessed as change in tumor volume at 40 mg/kg, po bid after 28 days relative to control; format: functional; method in brief: as §3
[7] = Anticancer activity against human LNCaP-hr cells xenografted in BALB/c athymic nude mouse assessed as change in tumor volume at 20 mg/kg, po bid after 28 days relative to control; format: functional; method in brief: as §3
[8] = Anticancer activity against human LNCaP-hr cells xenografted in BALB/c athymic nude mouse assessed as prostate specific antigen level in plasma at 40 mg/kg, po bid after 28 days relative to control; format: functional; method in brief: as §3
Mus musculus [9] = assay: Toxicity in athymic nude BALB/c mouse xenografted with human LNCaP-hr cells assessed as body weight loss at 50 mg/kg, po bid after 28 days; format: organism-based; design: dose 50 mg/kg, route oral; conditions: in vivo; method in brief: as §2
[10] = Anticancer activity against human LNCaP-hr cells xenografted in BALB/c athymic nude mouse assessed as prostate specific antigen level in plasma at 50 mg/kg, po bid after 28 days relative to control; format: functional; method in brief: as §3
[11] = Anticancer activity against human LNCaP-hr cells xenografted in BALB/c athymic nude mouse assessed as change in tumor volume at 50 mg/kg, po bid after 28 days relative to control; format: functional; method in brief: as §3
[12] = Anticancer activity against human LNCaP-hr cells xenografted in BALB/c athymic nude mouse assessed as change in tumor volume at 100 mg/kg, po qd after 28 days relative to control; format: functional; method in brief: as §3
[13] = Anticancer activity against human LNCaP-hr cells xenografted in BALB/c athymic nude mouse assessed as prostate specific antigen level in plasma at 100 mg/kg, po qd after 28 days relative to control; format: functional; method in brief: as §3

| Structure (SMILES) | Activity [1] | Activity [2] | also measured |
| --- | --- | --- | --- |
| Cc1nn(-c2ccc(C#N)c(Cl)c2)c(C)c1Cc1ccc(C(=O)NC(C)(C)C)cc1 | 57% | 33% | – |
| Cc1nn(-c2ccc(C#N)c(Cl)c2)c(C)c1Cc1ccc(C(=O)NCC(C)(C)O)cc1 | 31% | 27% | Activity (Mus musculus [3]): Non-toxic; Activity (Mus musculus [4]): Non-toxic; T/C [5]: 88%; T/C [6]: 3%; T/C [7]: 15%; T/C [8]: 23%; Activity (Mus musculus [9]): Non-toxic |
| Cc1nn(-c2ccc(C#N)c(Cl)c2)c(C)c1Cc1ccc(C(=O)N2CCOCC2)cc1 | – | 35% | – |
| Cc1nn(-c2ccc(C#N)c(Cl)c2)c(C)c1Oc1ccc(C(=O)NCC(C)(C)O)cc1 | >100% | 33% | – |
| Cc1nn(-c2ccc(C#N)c(Cl)c2)c(C)c1Cc1cccc(C(N)=O)c1 | 35% | 21% | – |
| Cc1nn(-c2ccc(C#N)c(Cl)c2)c(C)c1Cc1ccc(C(N)=O)cc1 | – | 76% | – |
| Cc1nn(-c2ccc(C#N)c(Cl)c2)c(C)c1Cc1ccc(C(=O)N(C)C)cc1 | – | 21% | – |
| Cc1nn(-c2ccc(C#N)c(Cl)c2)c(C)c1Cc1ccc(C(=O)NCCO)cc1 | – | 33% | – |
| Cc1nn(-c2ccc(C#N)c(Cl)c2)c(C)c1Oc1ccc(C(=O)N2CCOCC2)cc1 | 22% | 22% | – |
| CC(=O)Nc1ccc(Oc2c(C)nn(-c3ccc(C#N)c(Cl)c3)c2C)nc1 | 14% | 8% | – |
| Cc1nn(-c2ccc(C#N)c(Cl)c2)c(C)c1Oc1ccc(NC(=O)C(C)(C)C)cn1 | 5% | 8% | T/C [10]: 17%; T/C [11]: 2% |
| CC(=O)Nc1ccc(Oc2c(C)nn(-c3ccc(C#N)c(Cl)c3)c2C)cn1 | 39% | 11% | – |
| CC(O)(CS(=O)(=O)c1ccc(F)cc1)C(=O)Nc1ccc(C#N)c(C(F)(F)F)c1 (configuration not stated) [BICALUTAMIDE] | >100% | – | T/C [12]: 37%; T/C [13]: 142% |
